Only some compounds are listed: those with a hit (about 1.8% of all), similar ones and a draw of the others.
CHRM5 PAM: human M5 muscarinic receptor positive allosteric modulators, primary screen, CHO-K1 cells, Fluo-8 calcium fluorescence | actives 0.3% (n = 360,000) | activation, % at 3 µM | Muscarinic acetylcholine receptor M5 (Homo sapiens), P08912 | CHO-K1 hM5, ACh EC20 PAM; 0% = ACh EC20, 100% = ACh EC100 | AID 624038, 2012;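 active = activation above the run cutoff, the mean activation of all test compounds plus 3 SD, cut at about 18% in these data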
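System – CHO-K1 hM5 cells · Compound – 3 µM, single dose · Incubation – compound preincubation 140 s before EC20 acetylcholine addition · Technique – Fluo-8 calcium fluorescence · Measure – Max/basal fluorescence ratio as % of EC20–EC100 ACh window · Benchmarks – low control EC20 acetylcholine (0%), high control EC100 acetylcholine (100%) · Replication – singlicate, one well per test compound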
CHRM4 PAM: human M4 muscarinic receptor positive allosteric modulators, primary screen, CHO-K1 cells, Fluo-8 calcium fluorescence; CHO-K1 hM4/Gqi5, ACh EC20; 0% = ACh EC20, 100% = maximal ACh; AID 624126, 2012; Muscarinic acetylcholine receptor M4 (Homo sapiens), P08173; actives 0.4% (n = 360,000); activation, % at 3 µM;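 active = activation above its plate's cutoff, the mean activation of sample wells plus 3 SD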
Target sequence (P08173 whole entry, looked up): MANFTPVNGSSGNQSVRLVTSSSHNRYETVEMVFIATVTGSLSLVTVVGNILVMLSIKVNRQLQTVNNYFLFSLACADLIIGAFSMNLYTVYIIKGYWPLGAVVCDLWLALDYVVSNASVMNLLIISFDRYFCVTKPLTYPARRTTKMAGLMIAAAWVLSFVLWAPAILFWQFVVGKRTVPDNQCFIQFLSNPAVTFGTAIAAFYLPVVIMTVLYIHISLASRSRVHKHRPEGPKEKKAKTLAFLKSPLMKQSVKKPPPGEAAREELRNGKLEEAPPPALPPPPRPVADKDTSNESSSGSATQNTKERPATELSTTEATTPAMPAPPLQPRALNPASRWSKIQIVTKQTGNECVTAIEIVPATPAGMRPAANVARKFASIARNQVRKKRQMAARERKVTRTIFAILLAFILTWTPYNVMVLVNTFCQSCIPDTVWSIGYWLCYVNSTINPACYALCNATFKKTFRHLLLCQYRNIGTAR
M5 ag: human M5 muscarinic receptor agonists, primary screen, CHO-K1 cells, Fluo-8 calcium fluorescence; CHO-K1 hM5 cells; 0% DMSO wells, 100% maximal acetylcholine response; activation, % at 3 µM; actives 0.19% (n = 360,000); AID 624037, 2012;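 active = activation above the run's mean over test compounds plus 3 SD, cut at about 23% in these data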;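 note: signal is peak over basal fluorescence ratio across the kinetic read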
M4 ag: human M4 muscarinic receptor agonists, primary screen, CHO-K1 cells, Fluo-8 calcium fluorescence; activation, % at 3 µM; Muscarinic acetylcholine receptor M4 (Homo sapiens), P08173; AID 624127, 2012; CHO-K1 hM4/Gqi5; vehicle 0%, full acetylcholine response 100%; actives 0.14% (n = 360,000);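 active = activation above the run mean over all test wells plus 3 SD, cut at about 32% in these data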;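 note: peak over basal fluorescence ratio per well then scaled between controls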
M4 antag: human M4 muscarinic receptor antagonists, primary screen, CHO cells, Fluo-8 calcium fluorescence; Muscarinic acetylcholine receptor M4 (Homo sapiens), P08173; CHO-hM4 cells, ACh EC80; inhibition, % at 3 µM; actives 0.73% (n = 360,000);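 active = inhibition above its plate's cutoff, the mean inhibition of sample wells plus 3 SD, cut at about 27% in these data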
CHRM5 antagonist: human M5 muscarinic receptor antagonists, primary screen, CHO cells, Fluo-8 calcium fluorescence; Muscarinic acetylcholine receptor M5 (Homo sapiens), P08912; CHO-hM5 cells, ACh EC80; inhibition, % at 3 µM; actives 0.59% (n = 360,000); AID 624040, 2012;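 active = inhibition above a per-plate cutoff, the mean of that plate's test compounds plus 3 SD, cut at about 27% in these data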
Numbers stand for hits; . = inactive.

SMILES | CHRM5 PAM | CHRM4 PAM | M5 ag | M4 ag | M4 antag | CHRM5 antagonist
CC(C)(C)S(=O)(=O)c1cnc(N2CCCCC2)nc1N | . | . | . | . | . | .
Cc1nc2nc(SCC(=O)NCCCN3CCCC3)nn2c(C)c1Cc1ccccc1Cl | . | . | . | . | 27 | .
Cc1cc(C)n2nc(S(=O)(=O)NC(C)(C)C)nc2n1 | 19.1 | . | . | . | . | .
CCc1ccc(Cn2ncc3c(C(=O)O)cc(C)nc32)cc1 | . | . | . | . | 33.5 | .
O=C(NCc1ccccc1)C(=O)NCC1CCCN1S(=O)(=O)c1cccs1 (centres undefined) | . | . | . | . | . | .
CCS(=O)(=O)Nc1cccc(-c2cn3c(n2)SCC3)c1 | . | . | . | . | . | .
COc1ccc(C(=O)N/C(=C\c2ccccc2)C(=O)N2CCOCC2)cc1 | . | 19 | . | . | . | .
COc1ccc(-c2csc(N(CCCN3CCOCC3)C(=O)c3ccco3)n2)cc1 | . | . | . | . | 36 | .
Nc1cc(N)cc(-c2nc3ccccc3[nH]2)c1 | . | . | . | . | 26.5 | .
O=C(CCl)N1c2ccccc2Oc2ccc3ccccc3c21 | . | . | 37.5 | 47.5 | 31.9 | .
C[N+](C)(CC#Cc1ccccc1)CC(=O)c1ccc(Cl)cc1 | . | . | . | . | . | .
O=C(NCC1CCN(Cc2cccc(Cl)c2)CC1)C1CCCN(c2ncnc3c2nc2n3CCCCC2)C1 (centres undefined) | . | . | . | . | 36 | .
Cc1ccc(NC(=O)COC(=O)Cn2ccc(C(F)(F)F)n2)cc1Cl | . | 22 | . | . | . | .
N#C/C(=C/c1ccc(N2CCOCC2)o1)c1ccc(Br)cc1 | . | . | . | . | 36 | .
C=CCN1C(=O)/C(=C2/Sc3ccccc3N2CC)SC1=S | . | . | . | . | . | .
O=C(OCCCN1CCCC1)C1(c2ccccc2)CCCC1 | . | . | . | . | 62.6 | 38.8
Cc1cc(S(=O)(=O)c2ccc(Cl)cc2)nc(S(=O)(=O)c2ccc(Cl)cc2)c1C#N | . | . | . | . | 88 | .
O=C(NNS(=O)(=O)c1ccccc1[N+](=O)[O-])c1cccc([N+](=O)[O-])c1 | . | . | . | . | . | .
CC(=O)c1cc2c(cc1NS(=O)(=O)c1cccc(C(=O)O)c1)OCO2 | . | . | . | . | . | .
O=[N+]([O-])c1ccc(/C=C/C2=NN(c3ccccc3)C(c3ccco3)C2)cc1 (centres undefined) | . | . | 43.5 | . | . | 42.2
O=C(Cc1cccs1)Nc1cccc(-c2nc3cc4ccccc4cc3[nH]2)c1 | . | . | . | . | . | 27.4
CCN1CCN(c2ccc(NC(=O)COc3ccccc3Cl)cc2)CC1 | . | . | . | . | . | .
CN1CCN(CC#Cc2ccccc2)CC1CCO (centres undefined) | . | . | . | . | . | .
CN1CCS/C1=C/C=C1/SC(=S)N(Cc2ccccc2)C1=O | . | . | . | . | . | .
CN(CCCNC(=O)CCC(=O)N1CCOc2ccccc21)Cc1ccccc1 | . | . | . | . | . | .
SMILES | CHRM5 PAM | CHRM4 PAM | M5 ag | M4 ag | M4 antag | CHRM5 antagonist
Cc1ccc(NC(=O)CCNC(=O)c2ccco2)cc1 | . | . | . | . | . | .
COc1ccc(/C=C/C(=O)O)cc1S(=O)(=O)NCc1ccco1 | 24.8 | . | . | . | . | .
O=C(Nc1ccc(Br)cc1F)c1cccnc1 | . | . | . | . | . | .
O=C1N/C(=N\S(=O)(=O)c2ccccc2)S/C1=C\c1cc([N+](=O)[O-])ccc1O | . | . | 45 | 125 | . | .
COc1ccc(C(=O)c2ccc([N+](=O)[O-])cc2)c(OC)c1OC | . | . | . | . | . | .
Cc1cc(C)n(CCCNC(=O)c2ccc3c(c2)NC(=O)CS3)n1 | 25.0 | . | . | . | . | .
COc1cc(C(=O)Oc2ccccc2OC(=O)c2cc(OC)c(OC)c(OC)c2)cc(OC)c1OC | . | . | . | . | . | .
CCCCN1C(=N)N([C@@H](C)CN2CCC[C@H]2CN2C(N)=NC[C@H]2CC(C)C)C[C@H]1Cc1ccccc1 | . | . | . | . | . | 33.1
O=C(COC(=O)C1CCC1)NCc1ccccc1 | . | 24 | . | . | . | .
CCCCN1C(=N)N([C@@H](C)CN2CCC[C@H]2CN2C(N)=NC[C@@H]2Cc2ccccc2)C[C@H]1[C@H](C)CC | . | . | . | . | . | .
N=c1sc2ccccc2n1-c1ccccc1 | . | . | . | . | . | 27.2
CCOC(=O)C1(Cc2ccc(OC)cc2)CCN(S(C)(=O)=O)CC1 | . | . | . | . | . | .
CCOc1ccc(CC(C(=O)NN)C(=O)NN)cc1CN(C)C | . | 19.2 | . | . | . | .
COc1ccc(C(=O)NCc2nnc(SCC(=O)NCc3ccco3)o2)cc1 | . | . | . | . | . | .
CC1(C(=O)NS(=O)(=O)c2cccc(C#N)c2)CCN1C(=O)Cc1ccccc1Cl (centres undefined) | . | . | . | . | . | .
O=C(C1CC1)N1c2ccccc2Sc2ccccc21 | . | . | . | . | . | .
Cc1ccc(C(=O)COC(=O)CNC(=O)c2ccccc2)s1 | . | 22 | . | . | . | .
CCC(=O)N(Cc1ccco1)c1nc(-c2ccc(OC)cc2)cs1 | . | . | . | . | . | .
S=C(NCc1ccccc1)Nc1ccc(Cl)cc1 | . | . | . | . | . | .
CC(NC(=S)NCc1ccc(F)cc1)C12CC3CC(CC(C3)C1)C2 (centres undefined) | . | . | . | . | . | .

Screening results (PubChem)
